The list is not random: actives were taken first. Their share in the collection is about 2.3%.
Myeloid diff MLP – myeloid differentiation induction; calls only at 10 µM; actives 1% (n = 360,000); ER-HoxA9 myeloid progenitors, lysozyme-GFP differentiation, flow cytometry;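 active = normalized GFP-positive differentiation at or above the plate's own cutoff, the solvent-only control mean plus 3 SD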;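 note: cells exposed to compound for four days before flow analysis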
Rpn11 inh – blocks the human proteasome subunit Rpn11. inhibition, % at 20 µM. actives 0.59% (n = 360,000). human 26S proteasome, Ub4-pepOG fluorescence polarization; 20S core pre-blocked with epoxomicin. AID 588493. O00487;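 active = inhibition at 20 µM, scaled to each plate's controls, above about 33%, limit read from the data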
HNF4A DNA FP – change in binding of human HNF4 alpha to DNA. actives 0.3% (n = 360,000). activity change, % at 10 µM. HNF4a-FITC DNA binding, fluorescence polarization, 1 h; in the data active = activity change above about 30%, passing the limit was not always enough
Target sequence (P41235 whole entry, looked up): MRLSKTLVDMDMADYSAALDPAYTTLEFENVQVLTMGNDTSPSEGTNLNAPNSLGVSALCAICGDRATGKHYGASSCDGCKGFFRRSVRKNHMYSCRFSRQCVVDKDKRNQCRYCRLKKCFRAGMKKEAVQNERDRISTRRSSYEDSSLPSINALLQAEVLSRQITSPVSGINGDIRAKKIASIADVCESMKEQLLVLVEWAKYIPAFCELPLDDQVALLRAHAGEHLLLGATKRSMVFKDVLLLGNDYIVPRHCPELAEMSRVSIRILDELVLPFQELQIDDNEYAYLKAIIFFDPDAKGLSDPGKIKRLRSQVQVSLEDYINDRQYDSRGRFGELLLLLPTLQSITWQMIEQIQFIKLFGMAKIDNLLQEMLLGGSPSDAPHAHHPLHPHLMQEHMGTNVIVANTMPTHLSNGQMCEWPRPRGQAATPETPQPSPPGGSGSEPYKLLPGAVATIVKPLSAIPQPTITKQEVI
CSN deneddyl inh – blocks human CSN-mediated cullin deneddylation; Q92905; Purified CSN, SCF-Nedd8-OG deneddylation, fluorescence polarization; inhibition, % at 12.5 µM; actives 0.38% (n = 360,000); AID 651999;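 active = pattern-corrected inhibition above about 35%, with an unprinted fluorescence ratio check between 0.5 and 1.5, limit read from the data, passing the limit was not always enough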;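 note: 0% = enzyme with substrate and 100% = substrate without enzyme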
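Detection – fluorescence polarization · System – HEK293T-derived human Csn5 enzyme · Controls – substrate-only high control, full reaction low control · Timing – 90 min, room temperature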
TPT1 inh – C. albicans TPT1 enzyme inhibition; recombinant caTPT1, FP RNA substrate dephosphorylation; inhibition, % at 5 µM; actives 0.81% (n = 300,000);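 active = inhibition above the mean of all tested compounds plus 3 SD, set per screening campaign, cut at about 24% in these data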;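 note: plate controls were DMSO alone for no effect and ferristatin control at 100 nM for full effect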
Myeloid diff – compounds promoting myeloid differentiation; calls only; AID 651706; shares compounds with Myeloid diff MLP; actives 2% (n = 2,300); ER-HoxA9 myeloid progenitors, GFP/Mac1 double-positive flow;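 active = share of green or green-and-red cells above 9 and 9% in run 1 or 4 and 3% in run 2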
GFP autofluor – counter-screen for myeloid differentiation promoters: compound fluorescence | shares compounds with Myeloid diff MLP | ER-HoxA9 myeloid progenitors, no estrogen, GFP autofluorescence flow cytometry; vehicle wells 0%, positive control 100% | fluorescence response, % (concentration not given with the values) | actives 7.4% (n = 2,300) | AID 651707;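 active = over 5% cells positive for green fluorescent reporter, or over 2% positive for both it and APC stain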;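 note: range taken on the double positive population between DMSO and positive control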
An asterisk follows results filed as active; i = inactive; u = inconclusive; x = no result shown; + = active, no number.

SMILES | Myeloid diff MLP | Rpn11 inh | HNF4A DNA FP | CSN deneddyl inh | TPT1 inh | Myeloid diff | GFP autofluor
O=C(N/N=C/c1ccncc1)c1cc([N+](=O)[O-])cc([N+](=O)[O-])c1O | i | -9 | -2 | 0 | -1 | i | 0
O=C(/C=C/c1ccccc1Cl)Nc1ccncc1 | + | -3 | 0 | 4 | -2 | i | 0
Cc1cc(C)n2nc(NCc3ccccc3)nc2n1 | i | -4 | -3 | 5 | 1 | x | x
CC1CC(C)CN(C(=O)COC(=O)c2ccc(S(=O)(=O)N(C)c3ccccc3)cc2)C1 (stereo not drawn) | i | -4 | -3 | 0 | x | i | 0
CC1CCN(CC2C(=O)O[C@@H]3C[C@@]4(C)CCC[C@H](C)C4=C[C@H]23)CC(C)(C)C1 (stereo partly drawn) | i | -1 | -2 | 0 | -3 | i | 0
C[C@H](CO)N1C[C@H](C)[C@@H](CN(C)Cc2ccc(Cl)c(Cl)c2)Oc2ccc(NC(=O)Cn3cnnn3)cc2C1=O | i | 0 | -1 | 0 | x | x | x
Cc1nc(SCC(=O)Nc2ccccc2Cl)oc1C | i | 1 | 2 | 0 | 2 | x | x
Cc1nc(SCc2ccc(Cl)cc2)ncc1C(=O)O | i | 2 | 0 | -4 | -4 | x | x
CCOC(=O)[C@H]1[C@H]2COc3cc(OC)ccc3[C@@H]2N2C(=O)CN(CCc3c[nH]c4ccccc34)C(=O)[C@@]12C | i | 8 | 8 | -2 | x | i | 0
CCOC(=O)c1cnc2ccc(C(=O)OC)cc2c1Nc1ccc2c(c1)OCCO2 | x | 4 | 0 | -4 | 2 | i | 0
O=S(=O)(c1ccc2ncn(O)c2c1)N1CCOCC1 | i | -6 | 0 | -2 | -1 | x | x
O=c1c2c(nc3nc(CCc4ccccc4)[nH]n13)CCC2 | + | 2 | 1 | -6 | -2 | i | 0
Cc1cc(SCC#N)nc2ccccc12 | i | 0 | 3 | 4 | 2 | x | x
Cc1cccc(Cn2c(=O)n(-c3ccc(CC(=O)NCc4ccco4)cc3)c(=O)c3sccc32)c1 | i | -3 | -2 | 1 | -4 | i | 0
COc1ccc(S(=O)(=O)Nc2cccc(-c3ccc4nncn4n3)c2)cc1 | i | -6 | 3 | -11 | -2 | i | 0
CCN1C(=O)/C(=C2/Sc3ccc(OC)cc3N2C)SC1=Nc1ccc(OC)cc1 | i | -4 | 4 | -5 | 3 | x | x
C1CCCCCC(NCCN2CCNCC2)CCCCC1 | + | -14 | 1 | -1 | 2 | i | 0
C[C@@]12C(=O)N(c3cccc(Cl)c3)C(=O)N1[C@H](c1ccc(Cl)cc1)[C@@H]1C(=O)N(C3CCCCC3)C(=O)[C@@H]12 | + | 0 | 2 | -1 | -2 | i | 1
CCC1CCCCN1CCCNC(=O)CN1C(=O)COc2ccccc21 (stereo not drawn) | i | 1 | -1 | 5 | -1 | x | x
COCc1c(C)cc(C)c(/C=N/O)c1C | i | -3 | 0 | -1 | 3 | i | 2
Cc1ccc(Cn2c(=O)n(Cc3ccco3)c(=O)c3ccccc32)cc1 | i | 2 | 2 | 4 | 3 | i | 0
COc1ccccc1CNC(=O)CNC(=O)[C@@H]1Cc2ccccc2CN1 | i | -2 | 4 | -5 | -4 | x | x
COc1ccc2ccccc2c1CNC(=O)CC1C(=O)NCCN1CC(C)C (stereo not drawn) | + | 24 | 15 | 5 | 20 | i | 0
O=C(O)CCC(=O)Nc1ccc(Cc2ccc(NC(=O)CCC(=O)O)cc2)cc1 | + | 7 | -3 | -3 | -4 | i | 0
O=C(Nc1cccc2ccccc12)NC(Cc1ccccc1)C(=O)O (stereo not drawn) | i | 1 | 2 | -2 | 0 | x | x
Cc1cccc(C)c1N1CCN(C(c2cc3ccccc3o2)c2nnnn2C(C)(C)C)CC1 (stereo not drawn) | u | x | 4 | 7 | x | x | x

Bioassay records (PubChem)
